pIC50: −log10 of the molar value.
Columns and labels:
[1] = target: T1, Cholesteryl ester transfer protein (Homo sapiens, UniProt P11597); assay: Inhibition of human recombinant CETP-mediated [3H]cholesteryl ester transfer from HDL to biotinylated LDL by scintillation proximity assay
T1 sequence (P11597 whole entry): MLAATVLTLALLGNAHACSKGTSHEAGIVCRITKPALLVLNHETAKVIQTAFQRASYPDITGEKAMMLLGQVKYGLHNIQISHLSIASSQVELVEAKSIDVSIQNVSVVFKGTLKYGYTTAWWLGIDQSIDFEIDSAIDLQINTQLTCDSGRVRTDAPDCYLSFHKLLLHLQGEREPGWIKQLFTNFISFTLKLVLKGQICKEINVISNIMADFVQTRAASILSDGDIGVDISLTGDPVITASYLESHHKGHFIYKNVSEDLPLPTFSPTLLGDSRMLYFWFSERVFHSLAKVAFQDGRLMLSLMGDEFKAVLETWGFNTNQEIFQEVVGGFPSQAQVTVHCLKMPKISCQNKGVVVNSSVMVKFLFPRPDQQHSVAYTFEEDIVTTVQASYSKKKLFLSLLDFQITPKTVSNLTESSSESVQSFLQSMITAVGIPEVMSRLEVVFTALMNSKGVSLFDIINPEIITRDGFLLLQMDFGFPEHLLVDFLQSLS

[2] = target: T1, Cholesteryl ester transfer protein; assay: Inhibition of CETP-mediated [3H]cholesteryl ester transfer activity in human plasma after 2.5 hrs by scintillation counter
[3] = AUC (0 to 8 hrs) in transgenic mouse expressing human CETP and apoB-100 at 30 mg/kg, po; assay type: ADME, organism-based; parameters: time < 8 hr, dose 30 mg/kg, route oral; conditions: plasma
Mus musculus [4] = assay: Residual CETP-mediated [3H]cholesteryl ester transfer from HDL to LDL in human CETP expressed transgenic mouse coexpressing apoB-100 at 30 mg/kg, po measured at 8 hrs relative to predose condition
Mus musculus [5] = organism: Mus musculus; assay: Inhibition of [3H]cholesteryl ester transfer from HDL to LDL in human CETP expressed transgenic mouse plasma coexpressing apoB-100
Mus musculus [6] = assay: [3H]cholesteryl ester transfer activity from HDL to LDL in human CETP expressed transgenic mouse plasma coexpressing apoB-100 at 30 mg/kg, po measured at 2 hrs relative to predose condition
Mus musculus [7] = assay: Residual CETP-mediated [3H]cholesteryl ester transfer from HDL to LDL in human CETP expressed transgenic mouse coexpressing apoB-100 at 30 mg/kg, po measured at 4 hrs relative to predose condition
Syrian golden hamster = assay: Inhibition of CETP in moderately fat-fed golden Syrian hamster assessed as increase in HDL-cholesterol level at 30 mg/kg, po qd administered for 3 days measured at 2 hrs post last dose relative to predose condition; assay type: functional, Mesocricetus auratus; parameters: scale not given: the % may be the effect or the level left
Outline: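 Male Golden Syrian hamsters, 12 weeks old, fed moderate-fat diet (2.5% coconut oil, 0.25% cholesterol) for 2 weeks. Predose retro-orbital bleed; 30 mg/kg po q.d. for 3 days in ethanol/Cremophor/water 1:1:8. Blood 2 h postdose on day 3; HDL-C measured by automated lipid analyzer versus predose; percent increase as mean ± SEM, N = 6.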

[8] = Half life in telemeterized rat up to 60 mg/kg, po; assay type: ADME, organism-based; parameters: dose 60 mg/kg, route oral; conditions: in vivo
[9] = Drug metabolism in mouse liver microsomes assessed as per mg of protein at 3 uM after 10 mins; assay type: ADME, Microsome
Outline: (§1)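 Mouse liver microsomes (1 mg/mL protein) incubated with compound at 3 μM for 10 min; remaining compound quantified by UV absorbance, expressed as % remaining or rate per mg protein.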

Rattus norvegicus [10] = assay: Toxicity in telemeterized rat assessed as change in heart rate up to 60 mg/kg, po; assay type: organism-based; parameters: dose 60 mg/kg, route oral; conditions: in vivo
[11] = Cmax in telemeterized rat up to 60 mg/kg, po; assay type: ADME, organism-based; parameters: dose 60 mg/kg, route oral; conditions: in vivo
Rattus norvegicus [12] = assay: Toxicity in telemeterized rat assessed as change in mean arterial blood pressure up to 60 mg/kg, po; assay type: organism-based; parameters: dose 60 mg/kg, route oral; conditions: in vivo
[13] = Plasma concentration in moderately fat-fed golden Syrian hamster at 30 mg/kg, po qd administered for 3 days measured at 2 hrs post last dose; assay type: ADME, organism-based, Mesocricetus auratus; parameters: dose 30 mg/kg, route oral
Outline: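 Moderately fat-fed male Golden Syrian hamsters dosed 30 mg/kg po once daily; plasma exposure sampled 2 h after dosing on day 3.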

[14] = Metabolic stability in mouse liver microsomes assessed as compound remaining at 3 uM after 10 mins; assay type: ADME, Microsome; conditions: read-out: Stability; outline: as §1

pIC50 [1] | pIC50 [2] | Compound | other results
4.57 | – | CC(C)(C)CC(=O)NC(Cc1ccccc1)(c1cccc(C(F)(F)F)c1)c1ccccn1 (stereo not given) | –
5.62 | – | COC(=O)C[C@](NC(=O)NC1CCCC1)(c1cc(F)cc(C(F)(F)F)c1)c1ccc(Cl)cn1 | –
7.51 | 5.57 | O=C(NC1CCCC1)NC(Cc1ccccc1)(c1cccc(OC(F)(F)F)c1)c1ccc(Cl)cn1 (racemic) | –
5.89 | 5.03 | CC(C)(C)CC(=O)OC(Cc1ccccc1)(c1cccc(C(F)(F)F)c1)c1ccc(Cl)cn1 (racemic) | –
7.64 | 5.47 | Cc1ccc(C[C@](NC(=O)NC2CCCC2)(c2cc(F)cc(C(F)(F)F)c2)c2ccc(Cl)cn2)cc1 | –
7.44 | 5.44 | O=C(N[C@@](Cc1ccccc1)(c1cc(F)cc(OC(F)(F)C(F)F)c1)c1ccc(Cl)cn1)c1ccc(F)c(C(F)(F)F)c1 | Activity (Syrian golden hamster): 40%; half-life [8]: 14 h; Drug metabolism [9]: 0.0025 nmol/min/mg; Activity (Rattus norvegicus [10]): Non-toxic; Cmax [11]: 25 µM; AUC(0-t) at 8 h [3]: 93 µM·h; CETP activity in vivo at 30 mg/kg (Mus musculus [4]): 40%; Activity (Rattus norvegicus [12]): Non-toxic; concentration at 2 h [13]: 21 µM; remaining at 10 min, 3 µM [14]: 100%; pIC50 (Mus musculus [5]): 5.05; activity in vivo at 30 mg/kg (Mus musculus [6]): 55%; CETP activity in vivo at 30 mg/kg (Mus musculus [7]): 48%
5.96 | 4.62 | Cc1csc(C[C@](NC(=O)NC2CCCC2)(c2cc(F)cc(C(F)(F)F)c2)c2ccc(Cl)cn2)n1 | –
6.15 | 4.60 | O=C(NC1CCCC1)NC(Cc1ccccc1)(c1cccc(C(F)(F)F)c1)c1ccccn1 (stereo not given) | remaining at 10 min, 3 µM [14]: 2%
5.42 | 4.08 | CC(C)(C)NC(=O)NC(Cc1ccccc1)(c1cccc(C(F)(F)F)c1)c1ccccn1 (stereo not given) | –
< 4.02 | – | O=C(NC(Cc1ccccc1)(c1cccc(C(F)(F)F)c1)c1ccccn1)c1ccccc1 (stereo not given) | –
4.92 | – | O=C(NC(Cc1ccccc1)(c1cccc(C(F)(F)F)c1)c1ccccn1)c1cccc(C(F)(F)F)c1 (stereo not given) | –
5.05 | – | O=C(NC(Cc1ccccc1)(c1cccc(C(F)(F)F)c1)c1ccccn1)c1ccc(F)cc1 (stereo not given) | –
6.51 | 4.80 | O=C(NC1CCCC1)NC(Cc1ccccc1)(c1cccc(C(F)(F)F)c1)c1ccc(Cl)cn1 (racemic) | –

Continued, compound first:

Compound | pIC50 [1] | pIC50 [2] | other results
CC(C)(C)CC(=O)O[C@@](Cc1ccccc1)(c1cccc(C(F)(F)F)c1)c1ccccn1 | 5.17 | 4.59 | –
O=C(NC1CCCC1)N[C@@](Cc1ncn[nH]1)(c1cc(F)cc(C(F)(F)F)c1)c1ccc(Cl)cn1 | < 4.02 | – | –
CCOC(=O)N1c2ccc(C(F)(F)F)cc2[C@@H](N(Cc2cc(C(F)(F)F)cc(C(F)(F)F)c2)C(=O)OC)C[C@H]1CC [TORCETRAPIB] | – | – | AUC(0-t) at 8 h [3]: 65 µM·h; CETP activity in vivo at 30 mg/kg (Mus musculus [4]): 25%; pIC50 (Mus musculus [5]): 6.80; activity in vivo at 30 mg/kg (Mus musculus [6]): 31%; CETP activity in vivo at 30 mg/kg (Mus musculus [7]): 31%
O=C(NC1CCCC1)NC(Cc1ccccc1)(c1ccc(Cl)nc1)c1cc(F)cc(C(F)(F)F)c1 (racemic) | 7.51 | 4.92 | –
N#Cc1ccc([C@@](Cc2ccccc2)(NC(=O)NC2CCCC2)c2cc(F)cc(C(F)(F)F)c2)nc1 | 7.44 | 4.92 | –
Cc1nc(C[C@](NC(=O)NC2CCCC2)(c2cc(F)cc(C(F)(F)F)c2)c2ccc(Cl)cn2)no1 | 5.97 | 4.47 | –
CC(C)(C)CC(=O)OC(Cc1ccccc1)(c1cccc(OC(F)(F)C(F)F)c1)c1ccccn1 (racemic) | 5.96 | 4.55 | –
CC(C)(C)CC(=O)O[C@](Cc1ccccc1)(c1cccc(C(F)(F)F)c1)c1ccccn1 | 4.36 | < 4.01 | –
O=C(NC1CCCC1)N[C@@](Cc1ccc(F)cc1)(c1cc(F)cc(C(F)(F)F)c1)c1ccc(Cl)cn1 | 7.06 | 5.00 | –
COc1ccc([C@@](Cc2ccccc2)(NC(=O)NC2CCCC2)c2cc(F)cc(C(F)(F)F)c2)cn1 | 7.82 | 5.47 | –
O=C(NC1CCCC1)NC(Cc1ccccc1)(c1cccc(OC(F)(F)C(F)F)c1)c1ccc(Cl)cn1 (racemic) | 7.60 | 6.08 | –
O=C(NC(Cc1ccccc1)(c1cccc(C(F)(F)F)c1)c1ccccn1)c1ccc(F)c(C(F)(F)F)c1 (stereo not given) | 5.54 | 4.82 | remaining at 10 min, 3 µM [14]: 68%
O=C(NC1CCCC1)N[C@@](Cc1ccccc1)(c1cc(F)cc(C(F)(F)F)c1)c1ccc(F)cn1 | 7.59 | 5.12 | –
O=C(NC1CCCC1)N[C@@](Cc1ccccc1F)(c1cc(F)cc(C(F)(F)F)c1)c1ccc(Cl)cn1 | 7.80 | 5.19 | –
O=C(NC1CCCC1)NC(Cc1ccccc1)(c1cccc(C(F)(F)F)c1)c1ccc(F)cn1 (racemic) | 6.62 | 5.16 | –
O=C(NC1CCCC1)N[C@@](Cc1ccccn1)(c1cc(F)cc(C(F)(F)F)c1)c1ccc(Cl)cn1 | 4.57 | – | –
C=CC[C@](NC(=O)NC1CCCC1)(c1cc(F)cc(C(F)(F)F)c1)c1ccc(Cl)cn1 | 7.07 | 5.15 | –
CC(C)(C)CC(=O)OC(Cc1ccccc1)(c1cccc(C(F)(F)F)c1)c1ccccn1 (racemic) | 5.16 | 4.25 | –
O=C(NC1CCCC1)N[C@@](Cc1ccccc1)(c1cc(F)cc(OC(F)(F)C(F)F)c1)c1ccc(Cl)cn1 | – | – | Drug metabolism [9]: 0.27 nmol/min/mg; AUC(0-t) at 8 h [3]: 9.7 µM·h; CETP activity in vivo at 30 mg/kg (Mus musculus [4]): 65%; remaining at 10 min, 3 µM [14]: 10%; pIC50 (Mus musculus [5]): 6.03; activity in vivo at 30 mg/kg (Mus musculus [6]): 48%; CETP activity in vivo at 30 mg/kg (Mus musculus [7]): 58%

— ChEMBL document CHEMBL2163208, “Diphenylpyridylethanamine (DPPE) derivatives as cholesteryl ester transfer protein (CETP) inhibitors” (J Med Chem, 2012)
